Source: PubChem BioAssay
SUMO HTRF inh – SUMOylation inhibition; P63279; HTRF SUMOylation assay, SAE1/SAE2 + UBC9, in vitro; inhibition, % at 35 µM; hit rate 0.36% among 290,000; AID 2006; in the data active = inhibition above about 50%, passing the limit was not always enough
Target sequence (P63279 whole entry, looked up): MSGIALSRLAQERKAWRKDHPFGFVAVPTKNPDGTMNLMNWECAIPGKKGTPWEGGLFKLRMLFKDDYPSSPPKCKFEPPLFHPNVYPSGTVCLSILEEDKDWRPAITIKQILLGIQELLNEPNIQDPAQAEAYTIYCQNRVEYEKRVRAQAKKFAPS
UBC13 polyUb – inhibitors of human UBC13 polyubiquitin chain formation; P61088; TR-FRET; inhibition, % at 20 µM; hit rate 0.47% among 330,000; in the data active = inhibition above about 45%, passing the limit was not always enough
Target sequence (P61088 whole entry, looked up): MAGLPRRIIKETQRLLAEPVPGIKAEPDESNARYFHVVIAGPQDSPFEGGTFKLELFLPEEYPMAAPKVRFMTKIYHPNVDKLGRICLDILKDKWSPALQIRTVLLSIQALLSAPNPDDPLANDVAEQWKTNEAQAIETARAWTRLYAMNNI
ALR inh – inhibitors of human sulfhydryl oxidase ALR; P55789; purified ALR, DTT oxidation, H2O2 HRP-luminol luminescence; AID 485317; inhibition, % (concentration not given with the values); hit rate 3.8% among 290,000;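 active = mean replicate inhibition above about 79%, with every replicate also reaching it, limit read from the data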
Target sequence (P55789 whole entry, looked up): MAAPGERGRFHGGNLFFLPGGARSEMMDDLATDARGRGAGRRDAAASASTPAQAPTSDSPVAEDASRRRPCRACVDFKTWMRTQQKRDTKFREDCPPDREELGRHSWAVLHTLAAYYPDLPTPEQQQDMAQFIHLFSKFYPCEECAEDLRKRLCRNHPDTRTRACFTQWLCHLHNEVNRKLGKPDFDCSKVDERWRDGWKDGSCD
RBBP9 inh – inhibitors of human serine hydrolase RBBP9. O75884. AID 1515. hit rate 0.2% among 220,000. inhibition, % at 7.94 µM. recombinant RBBP9, FP-Rh probe fluorescence polarization;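 active = inhibition above the campaign mean of all tested compounds plus 3 SD, cut at about 14% in these data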
Target sequence (O75884 whole entry, looked up): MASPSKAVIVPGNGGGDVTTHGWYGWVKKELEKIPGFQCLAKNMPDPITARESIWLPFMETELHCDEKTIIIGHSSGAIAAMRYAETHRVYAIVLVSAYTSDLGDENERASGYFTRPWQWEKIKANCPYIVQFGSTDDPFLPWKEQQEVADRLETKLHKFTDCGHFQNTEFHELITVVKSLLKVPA
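Assay system: recombinant human RBBP9; Reagent: Serine-hydrolase probe FP-Rh, 375 nM pre-mixing; Doses: 7.94 µM single dose, 0.794% DMSO; Incubation: 30 min then 45 min, 25 °C; Detection: fluorescence polarization (mP), excitation 525 nm, emission 598 nm; Evaluation: percent inhibition from mP, scaled between DMSO and no-protein wells.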
Rin1 Abl inh – human Rin1-Abl interaction inhibition | P00519+Q13671 | TR-FRET Rin1/Abl binding, biochemical | inhibition, % at 7.35 µM | hit rate 0.4% among 360,000; in the data active = inhibition above about 5%, passing the limit was not always enough
PREPL inh – inhibitors of human prolyl oligopeptidase-like enzyme PREPL | Q4J6C6 | recombinant PREPL, fluorescence polarization activity-based probe | inhibition, % at 5.96 µM | hit rate 0.68% among 320,000 | AID 2751; in the data active = inhibition above about 43%
Large screens that a line does not name were inactive. Compounds with a hit are over-represented: about 4.3% of the library has one in this group of screens.

COc1ccc(C(=O)N[C@H](C(=O)NCc2cccs2)C(C)C)cc1	none
CN1C(=S)SC(N(O)C=C2C=CC(=O)C=C2)C1(C)C (stereo unspecified)	none (no result: ALR inh)
CC(C)(C)c1csc(NC(=O)CSc2nc3ccccc3c(=O)[nH]2)n1	ALR inh 94
O=C(Oc1ccc(/C=N/O)cc1)c1ccccc1Cl	ALR inh 99
O=C(N/N=C/c1ccc(O)c(O)c1)NC12CC3CC(CC(C3)C1)C2	ALR inh 99 (no result: RBBP9 inh)
CCOc1ccccc1NC(=O)CN(c1ccc(OC)cc1OC)S(=O)(=O)c1ccccc1[N+](=O)[O-]	none
CSc1nc(=S)c2[nH]c(=S)[nH]c2[nH]1	ALR inh 99 (no result: UBC13 polyUb, PREPL inh)
COC(=O)C1=C(C)N(Cc2ccc(C)cc2)C(=O)/C1=C\c1ccc(O)c(OC)c1	none
CC(C)(C)c1ccc(SCCc2cccnc2)cc1	none (no result: ALR inh)
CC(C)c1ccc(CN(C)C(=O)c2ccc(S(=O)(=O)NCc3ccco3)cc2)cc1	none (no result: SUMO HTRF inh, ALR inh, RBBP9 inh)
COc1ccc(N2CCN(C(c3cccs3)C(C)NS(C)(=O)=O)CC2)cc1 (stereo unspecified)	ALR inh 99
Cc1onc(C(=O)N2CCN(c3ccccc3)CC2)c1[N+](=O)[O-]	ALR inh 94.9 (no result: RBBP9 inh)
Cc1nc2sccn2c(=O)c1S(=O)(=O)N1CCN(c2ccc(F)cc2)CC1	ALR inh 95 (no result: RBBP9 inh)
C/C(CC(=O)N1CCN(C=O)CC1)=N\NC(=O)c1cc2ccccc2cc1O	SUMO HTRF inh 65.1
O=C(NC1CCCCC1)C(c1ccccn1)N(C(=O)c1csnn1)C1CCCCC1 (stereo unspecified)	none
CCC(=O)Nc1cc(-c2cc3ccccc3oc2=O)ccc1OC	none
Cc1ccc(-c2nc(CS(=O)(=O)CC(=O)NCCN3CCCC3)c(C)o2)cc1	none (no result: RBBP9 inh)
O=C(CSC1=NCCS1)Nc1ccc(S(=O)(=O)NC2CCCCC2)cc1	ALR inh 98
CN(Cc1ccc(F)cc1)S(=O)(=O)c1ccc2[nH]c(=O)[nH]c2c1	none (no result: SUMO HTRF inh, UBC13 polyUb, ALR inh, RBBP9 inh, PREPL inh)
Cc1[nH]c(C)c(S(=O)(=O)NCc2ccc(Cl)cc2)c1C(=O)N1CCCC1	none (no result: RBBP9 inh)
CC1CCN(C(=S)c2ccc(N(C)C)cc2)CC1	ALR inh 99
COc1ccc(CN(Cc2cccn2C)C(=O)c2cc3cc(OC)ccc3[nH]2)cc1	none
COc1cc(C(=O)N/N=C/c2sc(=O)n(-c3ccccc3)c2Cl)cc(OC)c1OC	none
Nc1nc(=S)c2[nH]c(=S)[nH]c2[nH]1	none (no result: SUMO HTRF inh, UBC13 polyUb, ALR inh, RBBP9 inh, PREPL inh)
CCN(c1ccc(NC(=O)CSc2nnc3nc(C)cc(C)n23)cc1)C(C)C	ALR inh 99
CC1=C(C)/C(=N\OC(=O)/C=C/c2ccccc2)C=CC1=O	ALR inh 87
CC(NS(C)(=O)=O)C(c1cccs1)N1CCN(c2ccc(F)cc2)CC1 (stereo unspecified)	ALR inh 98
CC(=O)N(c1cccc(C)c1)C1SC(=O)N(c2ccccc2)C1=O (stereo unspecified)	none
O=C(Nc1ccccc1)c1sc(Cl)nc1-c1ccccc1	ALR inh 94
Cc1ccc(NC(=O)CSCC(=O)O)cc1	ALR inh 98
O=C(CCCCCNC(=O)N1CCn2c1nc1ccccc12)N[C@@H](C(=O)O)c1ccccc1	none (no result: RBBP9 inh)
CCOc1cc(C2C(C#N)=C(N)SC(N)=C2C#N)ccc1OCCN1CCOCC1	UBC13 polyUb inconclusive, ALR inh 99
O=S(=O)(c1cccc(-c2n[nH]c(=S)n2-c2ccc(OC(F)(F)F)cc2)c1)N1CCOCC1	none (no result: SUMO HTRF inh, RBBP9 inh)
CCn1c2ccccc2c2cc(/C(C)=N/O)ccc21	ALR inh 98
S=C(N=Nc1ccccc1)NNc1ccccc1	ALR inh 99.3
CCOC(=O)c1cc(C)sc1NC(=O)CN1CCN(C(=O)C2CCCO2)CC1 (stereo unspecified)	ALR inh 96 (no result: RBBP9 inh)
c1ccc(-c2csc(Nc3cccnc3)n2)nc1	none
O=C(CC(SCCO)c1ccc2c(c1)OCO2)c1cccs1 (stereo unspecified)	none
C[C@@H]1CN([C@H](C)CO)C(=O)c2cc(NC(=O)Nc3ccc(F)cc3)ccc2O[C@@H](C)CCCCO[C@H]1CN(C)S(=O)(=O)c1cccs1	none (no result: SUMO HTRF inh, UBC13 polyUb, ALR inh, RBBP9 inh, PREPL inh)
COC(=O)c1c(NC(=O)/C=C/C(=O)O)sc(C)c1-c1ccc(C(C)C)cc1	none
CCOC(=O)CSc1n[nH]c(NC(=O)c2cccc(C(F)(F)F)c2)n1	ALR inh 98.9
CCOC(=O)C(=O)Nc1ccccc1C(N)=O	none
COc1ccc(C(C(=O)NCC2CCCO2)N(C(=O)c2snc(C(N)=O)c2N)c2ccc(C)cc2)cc1OC (stereo unspecified)	none (no result: ALR inh, RBBP9 inh, PREPL inh)
COc1cc(NC(=O)Cn2c([N+](=O)[O-])cnc2C)c(OC)cc1Cl	none (no result: ALR inh, RBBP9 inh)
COc1cc(/C=N/n2cnnc2)ccc1OC(=O)c1ccncc1	ALR inh 98
COc1ccc(N=c2scc(C)n2CCCN2CCCC2=O)cc1	ALR inh 100
CCOc1cc(C(=O)NCCC(=O)N2CCC3(CC2)NCCc2[nH]cnc23)cc(OCC)c1OCC	none (no result: RBBP9 inh)
Nc1nc(/C=C/c2cccnc2)nc(-c2ccccc2O)n1	ALR inh 94
CCOc1cc(/C=N/NC(=O)C(N)=O)cc(Br)c1O	ALR inh 91.0
O=[N+]([O-])c1ccc(S(=O)(=O)N2CCN=C2SCc2cccnc2)cc1	none
O=C(CSc1nncc(=O)[nH]1)Nc1cccc([N+](=O)[O-])c1	ALR inh 100 (no result: RBBP9 inh)
Cc1cc(C(=O)N/N=C/c2cc(Br)ccc2OC(=O)c2ccc(Br)cc2)n[nH]1	SUMO HTRF inh 67 (no result: Rin1 Abl inh)
Cc1ccc(-c2cn3c(n2)SCC3)cc1	ALR inh 98
O=C(OCC(=O)N1CCOCC1)c1ccc(Br)cc1	none (no result: RBBP9 inh)
COc1ccc(NC(=O)CSc2nc3cccnc3n2C)cc1	ALR inh 99
c1ccc2c(c1)OCCc1c-2[nH]c2ccccc12	ALR inh 95.7 (no result: RBBP9 inh)
Cc1ccc(S(=O)(=O)N2CCOCC2)cc1C(=O)NC(=S)N1CC(C)OC(C)C1 (stereo unspecified)	none
CN(C)CCCn1c(N)c(C#N)c2nc3ccccc3nc21	SUMO HTRF inh 103
Cc1csc(=Nc2c(C)n(C)n(-c3ccccc3)c2=O)n1Cc1ccccc1	ALR inh 97
COc1ccc(-c2nc(CN3CCC(C(=O)NC4CCN(Cc5ccccc5)CC4)CC3)c(C)o2)cc1OC	none (no result: RBBP9 inh)
COc1cc(Cl)ccc1OC1(C)CCN(Cc2cccc(OC)c2OC)C1 (stereo unspecified)	none (no result: SUMO HTRF inh, UBC13 polyUb, ALR inh, RBBP9 inh, PREPL inh)
CCNc1ccc(S(=O)(=O)N(C)C)cc1NCC(=O)Nc1ccccc1F	ALR inh 98.8
O=C(CNc1ccc2ccccc2c1)NNC1=NCCC1	ALR inh 83.9
COc1ccc(OC)c(NC(=O)NCCN2CCN(c3ccccc3)CC2)c1	ALR inh inconclusive (no result: RBBP9 inh)
Cn1cc(Cl)c(C(=O)OCC(=O)c2ccccc2)n1	none (no result: ALR inh, RBBP9 inh)
O=C(c1cccs1)N1CCN(Cc2nc(-c3ccccc3)no2)CC1	none (no result: SUMO HTRF inh, UBC13 polyUb, ALR inh, RBBP9 inh, PREPL inh)
CCCCNC(=O)c1oc2ccc(S(=O)(=O)N3CCCC3)cc2c1C	none (no result: RBBP9 inh)
COCCn1c(C)cc(C(=O)COC(=O)c2ccc3ncsc3c2)c1C	none
Cc1ccccc1Nc1cc2ccccc2c(=O)[nH]1	Rin1 Abl inh 16.4 (no result: SUMO HTRF inh)
COc1ccc(N2CCN(CCNC(=O)CCS(=O)(=O)c3cccc4nsnc34)CC2)cc1	ALR inh 94 (no result: Rin1 Abl inh)
COc1ccc(-n2c(N)c(C(=O)NCC3CCCO3)c3nc4ccccc4nc32)c(OC)c1 (stereo unspecified)	none
Cc1ccc(NC(=O)CSCc2ccco2)cc1	ALR inh 99
O=C(Cn1c2ccccc2c(=O)c2cc([N+](=O)[O-])ccc21)Nc1ccccc1Cl	SUMO HTRF inh 51.4
CCOC(=O)N1CCC(N(CCOC)C(=S)Nc2cccc(SC)c2)CC1	none
CCn1c(SCC(=O)Nc2cccc(C(C)=O)c2)nnc1C(C)C	ALR inh 98.8
O=C(Nc1ccc(SC(F)(F)F)cc1)c1ccccn1	none
COC(=O)CSc1nc2sc3c(c2c(=O)n1-c1ccccc1)CCN(C)C3	ALR inh 100
